Experiments:
[1] = test system: MCF7; experiment: Cytotoxicity against human HER2-deficient MCF7 cells expressing estrogen receptor after 48 hrs by MTT assay; type: functional; conditions: MCF7, 48 h
Procedure, shortened: (§1)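 Cells (HEK 293T, MCF-7, MDA-MB-231 from ATCC) seeded the day before in medium with serum, penicillin G, streptomycin and 2 mM L-glutamine. Compounds in DMSO, serially diluted in medium, final DMSO ≤0.5% (v/v), same in controls. 48 h at 37 °C, 5% CO2. MTT 3 h, formazan dissolved in DMSO, A570. Triplicates, ≥3 experiments. GI50 from % viable cells.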

[2] = test system: MDA-MB-231; experiment: Cytotoxicity against human HER2/estrogen receptor-deficient MDA-MB-231 cells after 48 hrs by MTT assay; type: functional; conditions: MDA-MB-231, 48 h; procedure, shortened: as §1
[3] = Cytotoxicity against HEK293T cells after 48 hrs by MTT assay; type: cell-based, HEK-293T; conditions: human; procedure, shortened: as §1
[4] = test system: HEK-293T; experiment: Selectivity index, ratio of GI50 for HEK293T cells to GI50 for human HER2-deficient MCF7 cells; type: functional
[5] = Solubility of the compound at 100 uM; type: physicochemical

solubility [5] | SMILES | GI50 [1] [µM] | GI50 [2] [µM] | GI50 at 48 h [3] [µM] | RatioGI50 [4]
 | COc1ccc(C2=NN(c3ccccc3)[C@]3(C(=O)Nc4cc(Br)ccc43)[C@H]2c2ccccc2)cc1 | 7 | 28.6 | > 100 | >14
 | COc1ccc(C2=NN(c3ccccc3)[C@]3(C(=O)Nc4cc(Cl)ccc43)[C@H]2c2ccccc2)cc1 | 42.6 |  |  | 
Insoluble | O=C1Nc2cc(Cl)ccc2[C@]12[C@@H](c1ccccc1)C(c1ccccc1)=NN2c1ccccc1 | 27.1 | > 50 | > 50 | >2
 | COc1ccc(C2=NN(c3ccccc3)[C@]3(C(=O)Nc4ccc(Cl)cc43)[C@H]2c2ccccc2)cc1 | 33.9 |  |  | 
 | CCOC(=O)[C@H]1C(c2ccccc2)=NN(c2ccccc2)[C@]12C(=O)Nc1ccc(Cl)cc12 | > 100 |  |  | 
 | O=C1Nc2ccc(Br)cc2[C@]12[C@@H](c1ccccc1)C(c1ccccc1)=NN2c1ccccc1 | 7.3 | > 100 | > 100 | >13
 | CC(C)(C)C1=NN(c2ccccc2)[C@]2(C(=O)Nc3cc(Br)ccc32)[C@H]1c1ccccc1 | 8.5 | 15 | 20.9 | 2.5
 | O=C1Nc2ccc(Br)cc2[C@]12CC(c1ccccc1)=NN2 | > 100 |  |  | 
 | COc1ccc([C@H]2C(c3ccccc3)=NN(c3ccccc3)[C@]23C(=O)Nc2cc(Cl)ccc23)cc1 | > 100 |  |  | 
 | O=C(c1ccccc1)[C@H]1C(c2ccccc2)=NN(c2ccccc2)[C@]12C(=O)Nc1ccc(Cl)cc12 | > 100 |  |  | 
 | CC(C)(C)C1=NN(c2ccccc2)[C@]2(C(=O)Nc3c(Cl)cccc32)[C@H]1c1ccccc1 | 8.6 | 6.4 | 17.8 | 2
 | O=C1Nc2ccccc2[C@]12[C@@H](c1ccccc1)C(c1ccccc1)=NN2c1ccccc1 | > 100 |  |  | 
 | O=C1Nc2ccc(Cl)cc2[C@]12CC(c1ccccc1)=NN2 | > 100 |  |  | 
 | O=C1Nc2cc(Br)ccc2[C@]12[C@@H](c1ccccc1)C(c1ccccc1)=NN2c1ccccc1 | 9.6 | 8.3 | 28.9 | 3
 | O=C1Nc2ccccc2[C@]12CC(c1ccccc1)=NN2 | > 100 |  |  | 
 | COc1ccc(C2=NN(c3ccccc3)[C@]3(C(=O)Nc4c(Cl)cccc43)[C@H]2c2ccccc2)cc1 | 11.5 | > 100 | > 100 | >8
 | O=C1Nc2ccc(Cl)cc2[C@]12[C@@H](c1ccccc1)C(c1ccccc1)=NN2c1ccccc1 | 37.7 |  |  | 
Insoluble | CC(C)(C)C1=NN(c2ccccc2)[C@]2(C(=O)Nc3cc(Cl)ccc32)[C@H]1c1ccccc1 | 21.7 | > 50 | > 50 | >2
